The results in this text go back to ChEMBL document CHEMBL1121953, “Carbon-7 substituted actinomycin D analogues as improved antitumor agents: synthesis and DNA-binding and biological properties” (J Med Chem, 1982).

Assay [1] is filed under the species Homo sapiens. Kind of assay: (§1) In vitro growth inhibitory activity against human lymphoblastic leukemia cells. Type of assay: functional. To be noted: read-out: ID50 (the source's name). An outline of the steps:
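CCRF-CEM human lymphoblastic leukemia cells in log-phase growth; compounds dissolved in Me₂SO, final growth medium 1% Me₂SO.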

Assay [2] can be described thus: In vitro growth inhibitory activity for effect on melting temperature of DNA was determined. An outline of the steps: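 DNA thermal denaturation; ΔTm = Tm of DNA-drug complex minus Tm of DNA. Drug 1.4×10⁻⁴ M, DNA (P) 1.4×10⁻³ M in 0.01 M phosphate buffer pH 7.0 with 5×10⁻³ M EDTA and 5% dimethyl sulfoxide.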
Assay [3] is filed under the species Homo sapiens. The assay is described as §1. The assay is classed as functional. The following applies: read-out: ID50 (the source's name). An outline of the steps:
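Human CCRF-CEM lymphoblastic leukemia cells were used in log-phase growth. Compounds were dissolved in Me2SO, and the final growth medium contained 1% Me2SO. Test solution homogeneity was checked by TLC and HPLC at each test.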
This is another data set of the same source.

For assay [4], the system named is P388. Description: Number of mice with P-388 lymphocytic leukemia cured( 3 mg/kg),ip; 0/7. Type of assay: functional, Mus musculus. Put shortly: (§2)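 Male CDF1 mice (18-23 g) were inoculated ip with 10⁶ P-388 cells on day 0. Drug was given ip in 10% dimethyl sulfoxide-saline on days 1, 5 and 9. Test solutions were kept at 0-4 °C, protected from light, and checked periodically for stability and homogeneity by TLC and HPLC. Read-out was survival, median survival time, increase in life span and tumor-free cures per 7 animals.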

For assay [5], the system named is P388. Description: Number of mice with P-388 lymphocytic leukemia cured(0.15 mg/kg),ip.; 0/7. The assay is classed as functional, Mus musculus. An outline of the steps: as §2
Assay [6] relates to P388. Description: Number of mice with P-388 lymphocytic leukemia cured(1.2 mg/kg),ip; 0/7. Type of assay: functional, Mus musculus. An outline of the steps: as §2
Assay [7] relates to P388. Kind of assay: Number of mice with P-388 lymphocytic leukemia cured.( 0.3 mg/kg),ip; 0/7. Type of assay: functional, Mus musculus.
Assay [8] relates to P388. Description: Number of mice with P-388 lymphocytic leukemia cured.( 0.6 mg/kg),ip; 0/7. The assay is classed as functional, Mus musculus.
For assay [9], the system named is P388. Description: Number of mice with P-388 lymphocytic leukemia cured.(1.8 mg/kg),ip; 0/7. The assay is classed as functional, Mus musculus.
Assay [10] deals with P388. Description: Antitumor activity against P-388 lymphocytic leukemia in CDF1 hybrid male mice measured as percent increase in lifespan( 0.15 mg/kg),ip. Type of assay: functional. The following applies: Mus musculus. An outline of the steps: as §2
Assay [11] deals with P388. Description: Antitumor activity against P-388 lymphocytic leukemia in CDF1 hybrid male mice measured as percent increase in lifespan( 0.6 mg/kg),ip. The assay is classed as functional. The following applies: Mus musculus. An outline of the steps:
as §2

Assay [12] concerns P388. Description: Antitumor activity against P-388 lymphocytic leukemia in CDF1 hybrid male mice measured as percent increase in lifespan( 1.2 mg/kg),ip. Type of assay: functional. The following applies: Mus musculus. An outline of the steps: as §2
Assay [13] relates to P388. Kind of assay: Antitumor activity against P-388 lymphocytic leukemia in CDF1 hybrid male mice measured as percent increase in lifespan( 1.8 mg/kg),ip. The assay is classed as functional. To be noted: Mus musculus. Put shortly:
as §2

For assay [14], the system named is P388. Description: Antitumor activity against P-388 lymphocytic leukemia in CDF1 hybrid male mice measured as percent increase in lifespan( 3 mg/kg),ip. The assay is classed as functional. To be noted: Mus musculus. Put shortly:
as §2

Assay [15] deals with P388. Kind of assay: Antitumor activity against P-388 lymphocytic leukemia in CDF1 hybrid male mice measured as percent increase in lifespan(0.3 mg/kg),ip. Type of assay: functional, Mus musculus. An outline of the steps: as §2
The test system of assay [16] is P388. Kind of assay: Maximum tolerated dose was determined compared to 7-(2,3-Epoxypropoxy)-actinomycin D against P-388 leukemia in mice(3 days). Type of assay: functional, Mus musculus. An outline of the steps: (§3)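 Tumor-free male CDF1 mice (18-23 g) received a broad dose range ip in 10% dimethyl sulfoxide-saline, either on days 1, 5, 9 (three injections) or on 4 successive days (qd 1-4). Deaths were recorded over 21 days. MTD was the dose lethal to 10% (LD10), taken from a plot of log dose vs percent mortality. Average of two experiments.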

The subject of assay [17] is P388. Kind of assay: Maximum tolerated dose was determined compared to 7-(2,3-Epoxypropoxy)-actinomycin D against P-388 leukemia in mice(4 days). Type of assay: functional, Mus musculus. An outline of the steps:
as §3

Assay [18] concerns P388. Kind of assay: Antitumor activity against P-388 lymphocytic leukemia in CDF1 hybrid male mice measured as median survival time (1.8 mg/kg),ip. The assay is classed as functional, Mus musculus. Put shortly: as §2
The subject of assay [19] is P388. Description: Antitumor activity against P-388 lymphocytic leukemia in CDF1 hybrid male mice measured as median survival time (0.15 mg/kg),ip. The assay is classed as functional, Mus musculus. An outline of the steps: as §2
Assay [20] deals with P388. Kind of assay: Antitumor activity against P-388 lymphocytic leukemia in CDF1 hybrid male mice measured as median survival time (0.3 mg/kg),ip. The assay is classed as functional, Mus musculus. An outline of the steps:
as §2

The test system of assay [21] is P388. Description: Antitumor activity against P-388 lymphocytic leukemia in CDF1 hybrid male mice measured as median survival time (3 mg/kg),ip. The assay is classed as functional, Mus musculus. Put shortly:
as §2

The test system of assay [22] is P388. Kind of assay: Minimum effective dose was determined compared to 7-(2,3-Epoxypropoxy)-actinomycin D against P-388 leukemia in mice(3 days). The assay is classed as functional, Mus musculus. Set-up: unit: mg/kg. An outline of the steps: (§4)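 MED was the dose (mg/kg) giving a 40% increase in life span over control in mice bearing ip P-388 leukemia. Drug was given ip in 10% dimethyl sulfoxide-saline on a q4d 1, 5, 9 (three injections) or qd 1-4 (four injections) schedule.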

The test system of assay [23] is P388. Kind of assay: Minimum effective dose was determined compared to 7-(2,3-Epoxypropoxy)-actinomycin D against P-388 leukemia in mice(4 days). The assay is classed as functional, Mus musculus. An outline of the steps:
as §4

The test system of assay [24] is P388. Kind of assay: Antitumor activity against P-388 lymphocytic leukemia in CDF1 hybrid male mice measured as median survival time ( 0.6 mg/kg),ip. The assay is classed as functional, Mus musculus. Put shortly:
as §2

Assay [25] concerns P388. Kind of assay: Antitumor activity against P-388 lymphocytic leukemia in CDF1 hybrid male mice measured as median survival time ( 1.2 mg/kg),ip. The assay is classed as functional, Mus musculus. An outline of the steps: as §2

Structures are written as SMILES. ≈ marks a conversion by molar mass, not a printed value.

For the compound `CCN(CC)C(=O)c1c2nc3c(C(=O)N(CC)CC)cc(OCC4CO4)c(C)c3oc-2c(C)c(=O)c1N` (configuration not stated), in the assay listed under Homo sapiens [1], the IC50 was 9 µg/mL (≈ 17.6 µM). Besides, the DNA melting temperature shift (ΔTm) in [2] was determined as 0 °C.

Take `CCN(CC)C(=O)c1c2nc3c(C(=O)N(CC)CC)cc(OCC(O)CO)c(C)c3oc-2c(C)c(=O)c1N` (configuration not stated): the IC50 in the assay filed under Homo sapiens [1] is roughly 10 µg/mL (≈ 18.9 µM). For the same compound, the DNA melting temperature shift (ΔTm) in assay [2] worked out at 0 °C.

`Cc1c2oc3c(C)c(O)c(N)c(C(=O)N[C@@H]4C(=O)N[C@H](C(C)C)C(=O)N5CCC[C@H]5C(=O)N(C)CC(=O)N(C)[C@@H](C(C)C)C(=O)O[C@@H]4C)c3nc-2c(C(=O)N[C@@H]2C(=O)N[C@H](C(C)C)C(=O)N3CCC[C@H]3C(=O)N(C)CC(=O)N(C)[C@@H](C(C)C)C(=O)O[C@@H]2C)cc1=O`: the IC50 in the assay listed under Homo sapiens [3] is 0.95 µg/mL (≈ 0.747 µM). The Cure in the assay with P388 [4], in the assay with P388 [5], in the assay on P388 [6], with P388 [7], in the assay with P388 [8] and in the assay with P388 [9] was 0 each time. Moreover, in the assay on P388 [10], the ILS at 0.15 mg/kg was determined as 10%. The compound further returned an ILS at 0.6 mg/kg in the assay with P388 [11] of 89%. In the assay on P388 [12], this compound came in with an ILS at 1.2 mg/kg of 127%. Moreover, the ILS at 1.8 mg/kg in the assay with P388 [13] was determined as 136%. The same compound returned an ILS at 3 mg/kg with P388 [14] of 37%. Besides, in the assay on P388 [15], the increase in life span (ILS) is listed as 55%. Besides, the figures for the MTD in the assay on P388 [16] and in the assay with P388 [17] were 4.2 and 2, respectively. Further, the MST was 26 days with P388 [18]; 12 days with P388 [19]; 17 days with P388 [20]; 15 days in the assay on P388 [21]; 21 days with P388 [24]; 25 days with P388 [25]. Also, the figures for the MED with P388 [22] and in the assay on P388 [23] were 0.275 and 0.2, respectively.

For orientation: ILS means how much longer treated animals lived than controls.
